From PMC12366268 (The Febs Journal, 2025) come the findings set out here.

A short description of series [1]: Stability in human serum measured by mass spectrometry. The format is in vitro ADME. The conditions noted are these: 25% human serum in PBS. The essentials: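 Peptide at 10 μM was incubated in 25% human serum in PBS at 37 °C. Aliquots were taken at 0, 2.5, 5, 10, 20, 40 and 60 min into 0.2% formic acid (1:4) containing an internal standard and held at 4 °C. Peptide abundance relative to the internal standard was measured by mass spectrometry and plotted against incubation time.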

Another series deals with PCNA (Homo sapiens, UniProt P12004). As to the kind of experiment: Isothermal titration calorimetry. The format is binding. The conditions noted are these: ITC, pH 7.4, 25 °C, mean ± SEM of n = 3. A digest of the protocol: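 His6-tagged PCNA (HRV 3C site) was IPTG-induced at 37 °C, then purified by Ni-NTA and Superdex 200 SEC. Protein was buffer-exchanged into 20 mM sodium phosphate, 0–500 mM NaCl, 1 mM TCEP, pH 7.4, with peptides dissolved in the same buffer. PCNA was in the cell, peptide in the syringe; 25 °C, 750 rpm stirring. Data were fitted to a one-set-of-sites model; triplicates, SEM.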
Sequence of PCNA (P12004 whole entry): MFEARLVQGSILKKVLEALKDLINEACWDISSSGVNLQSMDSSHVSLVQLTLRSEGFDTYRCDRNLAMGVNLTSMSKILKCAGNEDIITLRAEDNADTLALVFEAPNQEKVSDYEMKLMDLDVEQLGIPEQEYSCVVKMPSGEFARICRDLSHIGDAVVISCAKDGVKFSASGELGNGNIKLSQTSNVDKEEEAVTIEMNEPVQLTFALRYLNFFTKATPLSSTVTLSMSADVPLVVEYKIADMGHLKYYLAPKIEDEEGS
In general terms: In ITC the heat of successive injections is recorded.

The target in series [2] is T1, proliferating cell nuclear antigen (PCNA) (UniProt P12004 1-261). Put plainly: ITC.
T1 sequence (P12004 whole entry): as above
Series [3] deals with T1, proliferating cell nuclear antigen …. As to the kind of experiment: ITC. This is another data set of the same source.
Series [4] has the same target. Put plainly: ITC. This is another data set of the same source.
The target is the same in series [5]. Put plainly: ITC. This is another data set of the same source.
Series [6] shares this target. Put plainly: ITC. The source holds these as a separate data set.
Series [7] has the same target. As to the kind of experiment: ITC. This is another data set of the same source.

Like-named read-outs stand apart in the source and are kept apart here.

On to `CSCC[C@H](NC(=O)[C@H](CO)NC(=O)[C@@H](NC(=O)[C@H](CCC(N)=O)NC(=O)[C@H](CCCNC(=N)N)NC(=O)[C@H](CCCNC(=N)N)NC(=O)[C@H](CCCCN)NC(=O)[C@H](CCCNC(=N)N)NC(C)=O)[C@@H](C)O)C(=O)N[C@H](C(=O)N[C@@H](CC(=O)O)C(=O)N[C@@H](Cc1ccccc1)C(=O)N[C@@H](Cc1ccc(O)cc1)C(=O)N[C@@H](Cc1c[nH]cn1)C(=O)N[C@@H](CO)C(=O)N[C@@H](CCCCN)C(=O)N[C@@H](CCCNC(=N)N)C(=O)N[C@@H](CCCNC(=N)N)C(N)=O)[C@@H](C)O` [p21_140–156], for which, in series [1], the half-life at 10 μM was ~11 min.
With Ac-KKKKQTSMTDFYHSKKK-NH2 [p21All–K], the “N (binding stoichiometry)” value on PCNA (100 mM NaCl) was found to be 0.92 ± 0.01; on PCNA (200 mM NaCl) it was 0.75 ± 0.02; at PCNA (300 mM NaCl), 0.71 ± 0.02; on PCNA (400 mM NaCl) it was 0.80 ± 0.02. In addition, the ΔH at PCNA (100 mM NaCl) is -16.3 ± 0.48 kcal/mol; on PCNA (200 mM NaCl), -17.7 ± 0.96 kcal/mol; at PCNA (300 mM NaCl), -19.1 ± 0.72 kcal/mol; at PCNA (400 mM NaCl) it was -18.2 ± 0.72 kcal/mol. The “−TΔS” value at PCNA (100 mM NaCl) was 6.69 ± 0.48 kcal/mol; at PCNA (200 mM NaCl) it was 8.84 ± 0.96 kcal/mol; on PCNA (300 mM NaCl), 9.8 ± 0.72 kcal/mol; at PCNA (400 mM NaCl), 9.8 ± 0.96 kcal/mol.
Consider Ac-KRKKQTSMTDFYHSRKK-NH2 [p21SWAP], for which the “N (binding stoichiometry)” value on PCNA (100 mM NaCl) is 0.95 ± 0.04; on PCNA (200 mM NaCl), 0.79 ± 0.09; at PCNA (300 mM NaCl), 0.82 ± 0.04; at PCNA (400 mM NaCl), 0.79 ± 0.01. In addition, the ΔH is -14.5 ± 0.22 kcal/mol on PCNA (100 mM NaCl), -18.2 ± 0.48 kcal/mol on PCNA (200 mM NaCl), -17.2 ± 0.96 kcal/mol on PCNA (300 mM NaCl) and -17.7 ± 0.48 kcal/mol on PCNA (400 mM NaCl). Also, the “−TΔS” value on PCNA (100 mM NaCl) came to 4.9 ± 0.22 kcal/mol; on PCNA (200 mM NaCl), 9.08 ± 0.48 kcal/mol; on PCNA (300 mM NaCl) it was 8.6 ± 0.96 kcal/mol; on PCNA (400 mM NaCl), 9.08 ± 0.48 kcal/mol.
With Ac-RRRRQTSMTDFYHSRRR-NH2 [p21All–R], the “N (binding stoichiometry)” value on PCNA (100 mM NaCl) is 0.80 ± 0.05; at PCNA (200 mM NaCl), 0.73 ± 0.01; on PCNA (300 mM NaCl) it was 0.68 ± 0.01; on PCNA (400 mM NaCl), 0.61 ± 0.02. For the same molecule, the ΔH is -20.8 ± 0.24 kcal/mol at PCNA (100 mM NaCl), -20.1 ± 0.72 kcal/mol on PCNA (200 mM NaCl), -20 ± 0.22 kcal/mol at PCNA (300 mM NaCl) and -19.4 ± 0.72 kcal/mol on PCNA (400 mM NaCl). Also, the “−TΔS” value at PCNA (100 mM NaCl) came to 10.8 ± 0.48 kcal/mol; on PCNA (200 mM NaCl), 10.8 ± 0.72 kcal/mol; at PCNA (300 mM NaCl), 11 ± 0.24 kcal/mol; at PCNA (400 mM NaCl) it was 10.5 ± 0.72 kcal/mol.

B1: p21_(SWAP) peptide (peptide)
peptide: Ac-KRKKQTSMTDFYHSRKK-NH2
With B1, the Kd in series [2] is 407 nM; in series [3] it was 547 nM; in series [4] it was 206 nM; in series [5], 87 nM. Besides, the dH in series [2] was -17.2 kcal/mol; in series [3] it was -17.7 kcal/mol; in series [4] it was -18.2 kcal/mol; in series [5] it was -14.5 kcal/mol. Besides, the “stoichiometry N” value was determined as 0.82 in series [2], 0.79 in series [3], 0.79 in series [4] and 0.95 in series [5].

B2: p21_(All–K) peptide (peptide)
peptide: Ac-KKKKQTSMTDFYHSKKK-NH2
With B2, the Kd in series [2] amounted to 456 nM; in series [3], 653 nM; in series [4] it was 347 nM; in series [5], 87 nM. The dH in series [2] is -19.1 kcal/mol; in series [3], -18.2 kcal/mol; in series [4], -17.7 kcal/mol; in series [5], -16.3 kcal/mol. In addition, the “stoichiometry N” value in series [2] was found to be 0.71; in series [3], 0.8; in series [4], 0.75; in series [5], 0.92.

B3: p21_(core) peptide (isolated p21 core motif QTSMTDFYHS) (peptide)
peptide: Ac-QTSMTDFYHS-NH2
Consider B3, for which, in series [2], the Kd was 34300 nM, the dH was -21 kcal/mol and the “stoichiometry N” value was determined as 0.71. In addition, in series [5], the dH was -13.4 kcal/mol and the “stoichiometry N” value is 0.7.

B4: p21_(140–156) peptide (wild-type p21 PIP-degron with flanking regions) (peptide)
peptide: Ac-RKRRQTSMTDFYHSKRR-NH2
For B4, the Kd turned out to be 341 nM in series [2]; 606 nM in series [3]; 182 nM in series [4]; 68 nM in series [5]; 579 nM in series [6]; 19 nM in series [7]. Moreover, the dH was -21.4 kcal/mol in series [2]; -22.2 kcal/mol in series [3]; -21.5 kcal/mol in series [4]; -18.1 kcal/mol in series [5]; -21.3 kcal/mol in series [6]; -17.7 kcal/mol in series [7]. Further, the “stoichiometry N” value is 0.76 in series [2]; 0.8 in series [3]; 0.86 in series [4]; 0.86 in series [5]; 0.72 in series [6]; 0.77 in series [7].

B5: p21_(All–R) peptide (peptide)
peptide: Ac-RRRRQTSMTDFYHSRRR-NH2
For the molecule B5, the Kd in series [2] came out at 273 nM; in series [3] it was 398 nM; in series [4], 139 nM; in series [5], 45 nM. Further, the dH in series [2] is -20 kcal/mol; in series [3] it was -19.4 kcal/mol; in series [4] it was -20.1 kcal/mol; in series [5], -20.8 kcal/mol. Also, the “stoichiometry N” value in series [2] turned out to be 0.68; in series [3], 0.61; in series [4], 0.73; in series [5], 0.8.

By half-life is commonly meant how long it takes for the measured level to halve. A low value points to fast loss. A word on the Kd: it is the concentration at which binding is half-saturated. For orientation: stoichiometry N means a count of units in the complex or per binding partner.
